In article PMC9441147 (Drug Design, Development and Therapy, 2022):
Values after ≈ are worked out from the molar mass of the structure shown. Each block holds one compound with its values, some of them ahead of it.

How the values were obtained:
JAK1 = JAK1 (Homo sapiens, UniProt P23458); conditions: biochemical assays; cited from earlier work
[1] = system: IFNα-induced STAT1 phosphorylation in human T cells or monocytes; assay: IFNα-induced STAT1 phosphorylation, flow cytometry; assay type: cell-based; conditions: read-out: IC50, IFNα, STAT1
Summary of the method: (§1)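 PBMCs were isolated by density gradient from healthy human donor blood, sometimes enriched for lymphocytes or monocytes, and rested. Cells were preincubated with serially diluted test compound (DMSO vehicle), then stimulated with the relevant cytokine. They were fixed (formaldehyde), permeabilized and stained for phospho-STAT, with isotype-control gates and surface-marker cell gating. Flow cytometry gave % phospho-STAT+ cells. Inhibition was calculated versus vehicle-treated stimulated cells to derive IC50.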

Basic pKa, measured = assay type: physicochemical
NF-κB = NF-κB p65 analysis in lung tissue, OVA rat model; assay type: in vivo; conditions: lung tissue 2 hours after OVA challenge
Summary of the method: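 In the OVA-sensitized, OVA-challenged rat model, test compound was given IT 1 h before challenge. Lungs were powderized 2 h after challenge and nuclear extracts prepared with a nuclear extraction kit. Nuclear extract (10 µg) was assayed for NF-κB p65 activation by TransAm ELISA-type assay.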

STAT5a phosphorylation = assay: pSTAT5a in whole lung homogenate, OVA-challenged rats; assay type: in vivo, rat; conditions: IT dosing, 2 hours after OVA challenge, vs OVA/vehicle
Summary of the method: (§2)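 In the OVA-sensitized, OVA-challenged rat model, test compound was given IT 1 h before challenge. Post-caval lung lobes taken 2 h after challenge were powderized in liquid nitrogen and lysed in buffer with protease/phosphatase inhibitors. Protein was measured by Bradford assay. Lysate (10 µg protein) was run on MSD phospho-STAT3/STAT5a/STAT5b/Akt(T308) plates, and blank-subtracted electrochemiluminescence was read.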

[2] = In vivo plasma PK after IV dosing in rats; conditions: rat
Summary of the method: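 Rats received a single IV bolus of test compound, at 1.0 or 0.5 mg/kg depending on compound; n=2. Plasma was then sampled to derive clearance, steady-state volume of distribution and terminal half-life.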

OVA-challenged rats = assay: Airway and lung inflammation in OVA-induced rat model of asthma; assay type: in vivo; conditions: IT
Summary of the method: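 Rats sensitized IP with OVA (100 µg/rat) in aluminium/magnesium hydroxide on days 0, 14, 21 and challenged day 28 with 1% aerosolized OVA for 30 min. Test compound was given IT under isoflurane at 1 mL/kg, 1 h before challenge (100–3000 µg/kg). BAL (2 × 3 mL RPMI) was taken 24 h post-challenge. Leukocytes were counted automatically, with differentials from Wright-stained cytospins; n=7–10/group.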

[3] = system: IL-12-induced STAT4 phosphorylation in human CD3+ T cells and CD56+ NK cells; assay: IL-12-induced STAT4 phosphorylation, flow cytometry; assay type: cell-based; conditions: T-cell, read-out: IC50, IL-12, STAT4
Summary of the method: as §1

[4] = Thermodynamic solubility, pH 7.4; assay type: physicochemical
[5] = In vitro rat plasma protein binding; assay type: in vitro ADME
[6] = system: IL-4-induced STAT6 phosphorylation in human CD4+ T cells; assay: IL-4-induced STAT6 phosphorylation, flow cytometry; assay type: cell-based; conditions: read-out: IC50, IL-4, STAT6
Summary of the method: as §1

pAkt = pAkt analysis in lung tissue, OVA rat model; assay type: in vivo; conditions: lung tissue 2 hours after OVA challenge
Summary of the method: as §2

JAK3 = biological target: T1, JAK3 (Homo sapiens, UniProt P52333); assay: JAK3 enzymatic assay, 1 mM ATP; assay type: biochemical
T1 sequence (P52333 1-1124): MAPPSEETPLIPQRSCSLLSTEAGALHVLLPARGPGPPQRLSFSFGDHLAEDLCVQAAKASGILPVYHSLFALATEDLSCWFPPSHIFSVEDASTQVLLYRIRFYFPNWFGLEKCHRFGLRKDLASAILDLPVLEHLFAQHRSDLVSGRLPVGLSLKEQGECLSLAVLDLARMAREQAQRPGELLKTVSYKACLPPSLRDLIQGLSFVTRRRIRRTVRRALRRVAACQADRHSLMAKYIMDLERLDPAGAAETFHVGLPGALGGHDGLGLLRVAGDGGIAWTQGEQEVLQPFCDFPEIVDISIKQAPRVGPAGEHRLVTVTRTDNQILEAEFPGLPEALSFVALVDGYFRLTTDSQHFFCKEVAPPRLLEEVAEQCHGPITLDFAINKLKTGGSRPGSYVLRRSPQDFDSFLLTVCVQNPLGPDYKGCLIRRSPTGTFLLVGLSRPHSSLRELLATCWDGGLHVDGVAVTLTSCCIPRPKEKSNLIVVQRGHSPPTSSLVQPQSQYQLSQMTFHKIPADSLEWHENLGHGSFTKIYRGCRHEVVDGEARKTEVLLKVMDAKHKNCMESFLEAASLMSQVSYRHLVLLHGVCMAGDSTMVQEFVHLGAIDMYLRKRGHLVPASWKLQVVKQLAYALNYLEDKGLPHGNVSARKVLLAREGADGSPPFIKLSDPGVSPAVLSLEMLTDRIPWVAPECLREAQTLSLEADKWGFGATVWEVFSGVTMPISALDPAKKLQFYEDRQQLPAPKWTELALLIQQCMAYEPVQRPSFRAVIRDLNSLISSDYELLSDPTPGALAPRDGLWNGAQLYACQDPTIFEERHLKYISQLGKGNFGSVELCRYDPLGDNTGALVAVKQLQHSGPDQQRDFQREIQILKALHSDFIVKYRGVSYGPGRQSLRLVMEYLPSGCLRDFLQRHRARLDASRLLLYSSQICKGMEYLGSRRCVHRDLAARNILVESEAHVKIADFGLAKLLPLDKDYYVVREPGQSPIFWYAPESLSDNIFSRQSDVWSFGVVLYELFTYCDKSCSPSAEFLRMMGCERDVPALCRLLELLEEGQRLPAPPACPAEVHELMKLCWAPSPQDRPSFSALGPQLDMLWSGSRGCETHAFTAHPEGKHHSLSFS

[7] = Kinetic solubility, pH 6.8; assay type: physicochemical; conditions: pH 6.8, aqueous buffer, kinetic from dmso stock
[8] = Caco-2 permeability, pH 6.5; assay type: in vitro ADME; conditions: human, Caco-2, pH 6.5
[9] = system: TSLP-induced production of CCL17 in human CD14+ monocytes; assay: TSLP-induced CCL17 release in monocytes; assay type: cell-based; conditions: Monocyte, read-out: IC50, TSLP, CCL17
Summary of the method: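 Human monocytes were taken from PBMCs isolated by density gradient from healthy donor blood. They were preincubated with serially diluted test compound (DMSO vehicle), then stimulated with recombinant TSLP. Supernatants were collected by brief centrifugation, and released CCL17 was quantified by ELISA or MSD U-plex immunoassay. Reduction versus vehicle-treated stimulated cells gave IC50.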

[10] = system: IL-13-induced STAT6 phosphorylation in human CD14+ monocytes; assay: IL-13-induced STAT6 phosphorylation in monocytes; assay type: cell-based; conditions: Monocyte, read-out: IC50, IL-13, STAT6
Summary of the method: as §1

STAT5b phosphorylation = assay: pSTAT5b in whole lung homogenate, OVA-challenged rats; assay type: in vivo, rat; conditions: IT dosing, 2 hours after OVA challenge, vs OVA/vehicle
Summary of the method: as §2

STAT3 phosphorylation = assay: pSTAT3 in whole lung homogenate, OVA-challenged rats; assay type: in vivo, rat; conditions: IT dosing, 2 hours after OVA challenge, vs OVA/vehicle
Summary of the method: as §2

[11] = Lung and plasma PK after single intratracheal dose in treatment-naïve rats; assay type: in vivo; conditions: rat
Summary of the method: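 Treatment-naïve rats were given a single IT dose, at a lung-deposited dose of 52 or 30 µg/kg depending on compound. Plasma and lungs were sampled at 0.03, 0.5, 2, 6, 8 and 24 h, three animals per time point. Post-caval lobes were bead-homogenized in Ringer's solution. Samples were protein-precipitated with acetonitrile containing 0.2% formic acid and internal standard, then analysed by LC-MS/MS.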

[12] = system: IL-2-induced STAT5 phosphorylation in human T cells; assay: IL-2-induced STAT5 phosphorylation in human T cells, flow cytometry; assay type: cell-based; conditions: T-cell, read-out: IC50, IL-2, STAT5 (human)
Summary of the method: as §1

[13] = system: phosphorylated STAT3-positive cell nuclei; assay: pSTAT3 immunohistochemistry of lung sections, OVA-challenged rats; assay type: in vivo, rat; conditions: OVA/AZD4604 1 mg/kg versus OVA/vehicle

Sequence of JAK1 (P23458 whole entry): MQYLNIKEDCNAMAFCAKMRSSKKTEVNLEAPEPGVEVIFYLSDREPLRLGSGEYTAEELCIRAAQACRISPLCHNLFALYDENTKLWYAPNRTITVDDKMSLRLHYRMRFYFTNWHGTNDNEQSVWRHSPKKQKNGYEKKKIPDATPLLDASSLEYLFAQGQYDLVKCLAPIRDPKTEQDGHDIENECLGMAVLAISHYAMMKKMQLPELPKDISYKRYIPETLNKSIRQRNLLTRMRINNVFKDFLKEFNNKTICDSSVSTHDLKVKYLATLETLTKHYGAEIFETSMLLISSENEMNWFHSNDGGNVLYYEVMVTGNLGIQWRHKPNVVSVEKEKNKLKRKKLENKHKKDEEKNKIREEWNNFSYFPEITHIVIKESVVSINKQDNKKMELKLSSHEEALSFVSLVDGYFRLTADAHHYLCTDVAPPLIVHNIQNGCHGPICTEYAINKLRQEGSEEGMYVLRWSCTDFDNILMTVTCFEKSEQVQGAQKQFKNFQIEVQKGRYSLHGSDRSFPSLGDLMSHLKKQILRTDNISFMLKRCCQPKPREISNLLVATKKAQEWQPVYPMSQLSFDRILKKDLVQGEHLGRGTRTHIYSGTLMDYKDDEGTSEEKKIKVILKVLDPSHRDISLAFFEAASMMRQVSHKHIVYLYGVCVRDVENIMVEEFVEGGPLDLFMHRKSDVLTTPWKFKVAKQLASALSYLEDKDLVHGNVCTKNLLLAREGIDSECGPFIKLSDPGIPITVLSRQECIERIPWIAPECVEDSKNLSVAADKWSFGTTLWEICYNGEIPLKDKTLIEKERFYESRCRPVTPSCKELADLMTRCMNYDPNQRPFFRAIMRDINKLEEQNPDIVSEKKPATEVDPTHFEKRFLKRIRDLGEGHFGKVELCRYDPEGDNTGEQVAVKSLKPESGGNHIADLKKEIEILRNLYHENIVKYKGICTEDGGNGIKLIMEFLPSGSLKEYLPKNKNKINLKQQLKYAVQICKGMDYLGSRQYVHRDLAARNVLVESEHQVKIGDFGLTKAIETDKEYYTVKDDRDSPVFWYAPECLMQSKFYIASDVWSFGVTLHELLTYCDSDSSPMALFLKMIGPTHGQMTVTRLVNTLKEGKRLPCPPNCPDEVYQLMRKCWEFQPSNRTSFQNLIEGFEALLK

Compound: CN(CCC#N)C1CCN(C(=O)Cn2cc(NC(=O)c3cnn4cccnc34)c(-c3cc(Cl)ccc3OC(F)F)n2)CC1 [GDC-0214]
- increased selectivity for JAK1 over JAK2 (JAK1): twofold

- IC50 [1]: 0.0012 µM
- pKa (Basic pKa, measured): 7.9
- Vd [2]: 9.9 L/kg
- clearance [2]: 33 mL/min/kg
- half-life [2]: 4.2 h
- IC50 [3]: 0.098 µM
- solubility thermodynamic [4]: 6.6 µM (≈ 3.96 µg/mL)
- In vitro rat plasma protein binding, % free [5]: 10.4 % free
- IC50 [6]: 0.0169 µM
- IC50 (JAK3): > 10 µM
- solubility kinetic [7]: 18 µM (≈ 10.8 µg/mL)
- Papp [8]: 6.7 ×10⁻⁶ cm/s
- IC50 [9]: 0.057 µM
- IC50 [10]: 0.0231 µM
- proportion of the dose remaining in whole lung tissue 24 hours after administration ([11]; IT, assuming 100% lung deposition): 0.3%
- half-life ([11]; lung, inhaled or intranasal): ~5 h
- half-life ([11]; lung, other: intratracheal): 5 h
- half-life ([11]; plasma, inhaled or intranasal): ~5 h
- IC50 [12]: 0.021 µM
Compound: COC[C@H](C(=O)Nc1cccc2c(-c3nc(Nc4cccc(S(C)(=O)=O)c4F)ncc3F)c[nH]c12)N1CCN(C)CC1 [AZD4604]
- effect on NF-κB (NF-κB): no significant effect
- STAT5a phosphorylation in whole lung homogenates (STAT5a phosphorylation): dose-dependently inhibited
- eosinophil numbers in BALF (OVA-challenged rats; 24 hours after OVA challenge, vs OVA/vehicle): numerically reduced
- eosinophil numbers in lung tissue (OVA-challenged rats; 24 hours after OVA challenge, vs vehicle, to levels seen in saline-challenged animals): reduced
- cytokines eotaxin and IL-1β in BALF (OVA-challenged rats; vs OVA/vehicle): numerically lowered
- levels of lymphocytes, neutrophils, and macrophages in BALF (OVA-challenged rats; vs OVA/vehicle): numerically lowered
- effect on pAkt (pAkt): no significant effect
- STAT5b phosphorylation in whole lung homogenates (STAT5b phosphorylation): dose-dependently inhibited
- STAT3 phosphorylation in whole lung homogenates (STAT3 phosphorylation): dose-dependently inhibited
- proportion of phosphorylated STAT3-positive cell nuclei in endothelium and bronchial epithelium ([13]; P < 0.01): significantly reduced
- proportion of phosphorylated STAT3-positive cell nuclei in the alveolar epithelium ([13]; P < 0.05): significantly reduced

Compound: CN(CCC#N)C1CCN(C(=O)Cn2cc(NC(=O)c3cnn4cccnc34)c(-c3cc(Cl)ccc3OC(F)F)n2)CC1 [iJak-381]
- increased selectivity for JAK1 over JAK2 (JAK1): sixfold
